# Measured values: ChEMBL document CHEMBL1123266, “Antibacterial activity of phosphono dipeptides related to alafosfalin” (J Med Chem, 1986)
# Key:
# Escherichia coli [1] = test: Minimum inhibitory concentration (MIC) to control the growth of Escherichia coli strain PCM 2057; type: functional
# Outline: (§1)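 Doubling dilutions of compound were made in a defined liquid peptide medium free of peptide-mimetic antagonists, final 0.065–512 μg/mL. The inoculum was an overnight 37 °C culture diluted to about 4 × 10^6 cfu/mL, incubated overnight at 37 °C. Non-turbid samples were subcultured (0.1 mL) onto solid peptide-medium agar and incubated overnight at 37 °C to assign MIC.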
# Klebsiella aerogenes [2] = test: Concentration (IC50) to inhibit the growth of Klebsiella aerogenes.; type: functional, organism-based
# Outline: (§2)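 Broth dilution in a defined liquid peptide medium lacking antagonists of small peptide mimetics. Inocula were overnight cultures grown in this medium at 37 °C and diluted to about 4 × 10^6 cfu/mL. Compound was tested as a doubling dilution series, final 0.065–512 μg/mL, incubated overnight at 37 °C. Turbidity was read, and IC50 is the concentration reducing 24-h growth to 50% of control.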
# Enterococcus faecalis [3] = test: Minimum inhibitory concentration (MIC) to control the growth of Streptococcus faecalis strain PCM 896; type: functional; outline: as §1
# Serratia marcescens [4] = test: Minimum inhibitory concentration (MIC) to control the growth of Serratia marcescens strain PCM 549.; type: functional; outline: as §1
# Enterococcus faecalis [5] = test: Concentration (IC50) to inhibit the growth of Streptococcus faecalis.; type: functional, organism-based; outline: as §2
# Serratia marcescens [6] = test: Concentration (IC50) to inhibit the growth of Serratia marcescens.; type: functional, organism-based; outline: as §2
# Escherichia coli [7] = test: Concentration (IC50) to inhibit the growth of Escherichia coli.; type: functional, organism-based; outline: as §2
# Staphylococcus aureus [8] = test: Minimum inhibitory concentration (MIC) to control the growth of Staphylococcus aureus strain PCM 2054.; type: functional; outline: as §1
# Bacillus subtilis [9] = test: Concentration (IC50) to inhibit the growth of Bacillus subtilis; type: functional, organism-based; outline: as §2
# Staphylococcus aureus [10] = test: Concentration (IC50) to inhibit the growth of Staphylococcus aureus.; type: functional, organism-based; outline: as §2
# Klebsiella aerogenes [11] = test: Minimum inhibitory concentration (MIC) to control the growth of Klebsiella aerogenes strain PCM 2063; type: functional; outline: as §1
# Bacillus subtilis [12] = test: Minimum inhibitory concentration (MIC) to control the growth of Bacillus subtilis strain PCM 1949.; type: functional; outline: as §1
Compound,MIC (Escherichia coli [1]),MIC (Enterococcus faecalis [3]),MIC (Serratia marcescens [4]),MIC (Staphylococcus aureus [8]),MIC (Klebsiella aerogenes [11]),MIC (Bacillus subtilis [12]),IC50 (Klebsiella aerogenes [2]),IC50 (Enterococcus faecalis [5]),IC50 (Serratia marcescens [6]),IC50 (Escherichia coli [7]),IC50 (Bacillus subtilis [9]),IC50 (Staphylococcus aureus [10])
CC(N)C(=O)NC(C1CC1)P(=O)(O)O (stereo unspecified),> 512 µg/mL,> 512 µg/mL,> 512 µg/mL,> 512 µg/mL,> 512 µg/mL,> 512 µg/mL,> 512 µg/mL,> 512 µg/mL,> 512 µg/mL,> 512 µg/mL,> 512 µg/mL,> 512 µg/mL
CC(N)C(=O)NC(C(C)C)P(=O)(O)O (stereo unspecified),> 512 µg/mL,> 512 µg/mL,> 512 µg/mL,> 512 µg/mL,> 512 µg/mL,> 512 µg/mL,> 512 µg/mL,0.09 µg/mL,> 512 µg/mL,> 512 µg/mL,> 512 µg/mL,6.8 µg/mL
CC(C)CC(N)C(=O)NC(C12CC3CC(CC(C3)C1)C2)P(=O)(O)O (stereo unspecified),> 512 µg/mL,> 512 µg/mL,> 512 µg/mL,> 512 µg/mL,> 512 µg/mL,> 512 µg/mL,> 512 µg/mL,> 512 µg/mL,> 512 µg/mL,> 512 µg/mL,> 512 µg/mL,> 512 µg/mL
CC(=O)OCC(NC(=O)C(N)CC(C)C)P(=O)(O)O (stereo unspecified),> 512 µg/mL,> 512 µg/mL,> 512 µg/mL,> 512 µg/mL,> 512 µg/mL,> 512 µg/mL,> 512 µg/mL,0.065 µg/mL,> 512 µg/mL,> 512 µg/mL,1.4 µg/mL,> 512 µg/mL
CC(N)C(=O)N1CCCC1P(=O)(O)O (stereo unspecified),> 512 µg/mL,> 512 µg/mL,> 512 µg/mL,> 512 µg/mL,> 512 µg/mL,> 512 µg/mL,> 512 µg/mL,> 512 µg/mL,> 512 µg/mL,> 512 µg/mL,> 512 µg/mL,> 512 µg/mL
COc1ccc(CC(NC(=O)C(N)CC(C)C)P(=O)(O)O)cc1OC (stereo unspecified),> 512 µg/mL,> 512 µg/mL,> 512 µg/mL,> 512 µg/mL,> 512 µg/mL,> 512 µg/mL,> 512 µg/mL,> 512 µg/mL,> 512 µg/mL,> 512 µg/mL,> 512 µg/mL,> 512 µg/mL
COc1ccc(CC(NC(=O)C(C)N)P(=O)(O)O)cc1OC (stereo unspecified),> 512 µg/mL,> 512 µg/mL,> 512 µg/mL,> 512 µg/mL,> 512 µg/mL,> 512 µg/mL,> 512 µg/mL,> 512 µg/mL,> 512 µg/mL,> 512 µg/mL,> 512 µg/mL,> 512 µg/mL
CC(C)CC(N)C(=O)NC(Cc1ccccc1)P(=O)(O)O (stereo unspecified),> 512 µg/mL,> 512 µg/mL,> 512 µg/mL,> 512 µg/mL,> 512 µg/mL,> 512 µg/mL,> 512 µg/mL,> 512 µg/mL,> 512 µg/mL,> 512 µg/mL,0.065 µg/mL,0.6 µg/mL
CC(N)C(=O)NC(C1CCCCC1)P(=O)(O)O (stereo unspecified),> 512 µg/mL,> 512 µg/mL,> 512 µg/mL,> 512 µg/mL,> 512 µg/mL,> 512 µg/mL,> 512 µg/mL,> 512 µg/mL,> 512 µg/mL,> 512 µg/mL,> 512 µg/mL,256 µg/mL
CC(C)CC(N)C(=O)NC1(P(=O)(O)O)CCCCC1 (stereo unspecified),> 512 µg/mL,> 512 µg/mL,> 512 µg/mL,> 512 µg/mL,> 512 µg/mL,> 512 µg/mL,> 512 µg/mL,> 512 µg/mL,> 512 µg/mL,> 512 µg/mL,5.6 µg/mL,0.065 µg/mL
CC(N)C(=O)NC(C1CCCC1)P(=O)(O)O (stereo unspecified),> 512 µg/mL,> 512 µg/mL,> 512 µg/mL,> 512 µg/mL,> 512 µg/mL,> 512 µg/mL,> 512 µg/mL,16 µg/mL,> 512 µg/mL,> 512 µg/mL,> 512 µg/mL,512 µg/mL
CC(N)C(=O)NC(C)(C)P(=O)(O)O (stereo unspecified),64 µg/mL,8 µg/mL,> 512 µg/mL,256 µg/mL,256 µg/mL,–,512 µg/mL,19 µg/mL,48 µg/mL,5.6 µg/mL,16 µg/mL,282 µg/mL
CC(N)C(=O)NC(C(C)(C)C)P(=O)(O)O (stereo unspecified),> 512 µg/mL,> 512 µg/mL,> 512 µg/mL,> 512 µg/mL,> 512 µg/mL,> 512 µg/mL,> 512 µg/mL,> 512 µg/mL,> 512 µg/mL,> 512 µg/mL,> 512 µg/mL,> 512 µg/mL
CC(C)CC(N)C(=O)NC(CC(C)C)P(=O)(O)O (stereo unspecified),> 512 µg/mL,> 512 µg/mL,> 512 µg/mL,512 µg/mL,> 512 µg/mL,> 512 µg/mL,> 512 µg/mL,> 512 µg/mL,64 µg/mL,307 µg/mL,32 µg/mL,104 µg/mL
CC(C)CC(NC(=O)C(C)N)P(=O)(O)O (stereo unspecified),> 512 µg/mL,> 512 µg/mL,> 512 µg/mL,256 µg/mL,> 512 µg/mL,> 512 µg/mL,> 512 µg/mL,90 µg/mL,> 512 µg/mL,> 512 µg/mL,153 µg/mL,48 µg/mL
CC(C)CC(N)C(=O)NC(C1CCCC1)P(=O)(O)O (stereo unspecified),> 512 µg/mL,> 512 µg/mL,128 µg/mL,> 512 µg/mL,> 512 µg/mL,> 512 µg/mL,> 512 µg/mL,> 512 µg/mL,64 µg/mL,> 512 µg/mL,435 µg/mL,6 µg/mL
CC(N)C(=O)NC1(P(=O)(O)O)CCCCC1 (stereo unspecified),> 512 µg/mL,> 512 µg/mL,> 512 µg/mL,> 512 µg/mL,> 512 µg/mL,> 512 µg/mL,> 512 µg/mL,> 512 µg/mL,> 512 µg/mL,> 512 µg/mL,> 512 µg/mL,> 512 µg/mL

# Further lines, with some results ahead:
MIC (Escherichia coli [1]),MIC (Enterococcus faecalis [3]),MIC (Serratia marcescens [4]),MIC (Staphylococcus aureus [8]),MIC (Klebsiella aerogenes [11]),MIC (Bacillus subtilis [12]),Compound,IC50 (Klebsiella aerogenes [2]),IC50 (Enterococcus faecalis [5]),IC50 (Serratia marcescens [6]),IC50 (Escherichia coli [7]),IC50 (Bacillus subtilis [9]),IC50 (Staphylococcus aureus [10])
> 512 µg/mL,> 512 µg/mL,> 512 µg/mL,> 512 µg/mL,> 512 µg/mL,> 512 µg/mL,CC(C)CC(N)C(=O)NC(C1CCCCC1)P(=O)(O)O (stereo unspecified),> 512 µg/mL,> 512 µg/mL,> 512 µg/mL,> 512 µg/mL,> 512 µg/mL,> 512 µg/mL
> 512 µg/mL,> 512 µg/mL,> 512 µg/mL,> 512 µg/mL,> 512 µg/mL,> 512 µg/mL,CC(N)C(=O)NC(C12CC3CC(CC(C3)C1)C2)P(=O)(O)O (stereo unspecified),> 512 µg/mL,> 512 µg/mL,> 512 µg/mL,> 512 µg/mL,> 512 µg/mL,> 512 µg/mL
128 µg/mL,> 512 µg/mL,> 512 µg/mL,> 512 µg/mL,128 µg/mL,128 µg/mL,CC(C)CC(N)C(=O)NC(CCC(=O)O)P(=O)(O)O (stereo unspecified),22 µg/mL,32 µg/mL,16 µg/mL,18 µg/mL,14 µg/mL,128 µg/mL
> 512 µg/mL,> 512 µg/mL,> 512 µg/mL,> 512 µg/mL,> 512 µg/mL,> 512 µg/mL,CC(C)CC(N)C(=O)NC(C(C)(C)C)P(=O)(O)O (stereo unspecified),> 512 µg/mL,> 512 µg/mL,> 512 µg/mL,> 512 µg/mL,> 512 µg/mL,> 512 µg/mL
> 512 µg/mL,> 512 µg/mL,> 512 µg/mL,> 512 µg/mL,> 512 µg/mL,> 512 µg/mL,CC(=O)OCC(NC(=O)C(C)N)P(=O)(O)O (stereo unspecified),96 µg/mL,512 µg/mL,> 512 µg/mL,> 512 µg/mL,> 512 µg/mL,0.065 µg/mL
128 µg/mL,> 512 µg/mL,512 µg/mL,64 µg/mL,256 µg/mL,> 512 µg/mL,CC(C)CC(N)C(=O)N1CCCC1P(=O)(O)O (stereo unspecified),154 µg/mL,42 µg/mL,83 µg/mL,70 µg/mL,> 512 µg/mL,35 µg/mL
64 µg/mL,> 512 µg/mL,> 512 µg/mL,256 µg/mL,128 µg/mL,16 µg/mL,CC(N)C(=O)NC(CCC(=O)O)P(=O)(O)O (stereo unspecified),4.8 µg/mL,32 µg/mL,0.065 µg/mL,5.6 µg/mL,14 µg/mL,1.8 µg/mL
8 µg/mL,> 512 µg/mL,0.5 µg/mL,32 µg/mL,> 512 µg/mL,16 µg/mL,CC(C)CC(N)C(=O)NC(C)P(=O)(O)O (stereo unspecified),1.6 µg/mL,2 µg/mL,0.1 µg/mL,0.09 µg/mL,4 µg/mL,8 µg/mL
64 µg/mL,8 µg/mL,> 512 µg/mL,256 µg/mL,256 µg/mL,256 µg/mL,CC(C)CC(N)C(=O)NC(C)(C)P(=O)(O)O (stereo unspecified),4.4 µg/mL,4.4 µg/mL,384 µg/mL,35 µg/mL,45 µg/mL,48 µg/mL
